The text below walks through data of BindingDB's records for doi:10.1016/j.ejmech.2008.02.028 (Institute of Chemical Technology, 2008).

Broadly, the IC50 is the point on the concentration scale where inhibition reaches its midpoint. High values mean weaker potency in that assay, low ones greater potency in that assay.

This experiment deals with Glutathione hydrolase 1 proenzyme (Homo sapiens, UniProt P19440). The experiment in a line: Inhibition of gamma-glutamyltranspeptidase by colorimetric assay. In outline: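 Colorimetric read-out at 405 nm by a standard procedure. IC50 is the […] giving 50% inhibition of enzyme activity. Values are the average of three independent experiments (n = 3).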
Chain of Glutathione hydrolase 1 proenzyme (P19440 1-380 limits assumed): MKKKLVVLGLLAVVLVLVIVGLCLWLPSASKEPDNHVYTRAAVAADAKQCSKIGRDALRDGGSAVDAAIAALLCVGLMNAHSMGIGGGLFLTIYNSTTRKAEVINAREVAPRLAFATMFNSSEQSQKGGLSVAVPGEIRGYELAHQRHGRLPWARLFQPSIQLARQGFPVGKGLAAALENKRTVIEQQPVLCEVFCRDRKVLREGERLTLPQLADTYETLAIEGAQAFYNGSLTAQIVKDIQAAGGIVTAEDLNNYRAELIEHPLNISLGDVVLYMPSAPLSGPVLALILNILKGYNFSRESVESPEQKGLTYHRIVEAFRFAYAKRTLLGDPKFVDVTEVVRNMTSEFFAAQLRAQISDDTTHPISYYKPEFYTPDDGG
Chain of Glutathione hydrolase 1 proenzyme (P19440 381-569 limits assumed): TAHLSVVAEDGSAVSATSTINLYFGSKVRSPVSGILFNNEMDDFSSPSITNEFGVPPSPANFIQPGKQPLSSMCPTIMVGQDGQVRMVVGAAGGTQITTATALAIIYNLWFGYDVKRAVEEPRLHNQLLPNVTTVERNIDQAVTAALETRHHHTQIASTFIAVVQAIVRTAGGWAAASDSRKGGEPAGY

Compound `CNC(=O)C1=C(C)C2Sc3ccccc3N=C2C(C(=O)NC)C1c1ccccc1OC` (configuration not stated) [2-(2-Methoxyphenyl)-N,N',4-trimethyl-2,10-dihydro-1H-phenothiazine-1,3-dicarboxamide] registered an IC50 of over 30 µM.
The value for `CNC(=O)C1=C(C)C2Sc3ccccc3N=C2C(C(=O)NC)C1c1ccc2c(c1)OCO2` (configuration not stated) [2-(1,3-Benzodioxol-5-yl)-N,N',4-trimethyl-2,10-dihydro-1H-phenothiazine-1,3-dicarboxamide] was over 30 µM.
